Experimental data gathered from unrelated publications.
Each line is one published result; the experiments were not run side by side.
Target: Homeodomain-interacting protein kinase 3 (HIPK3, Homo sapiens, UniProt Q9H422)

SMILES | assay | setting | remaining binding [%]
COc1ccnn2ncc(-c3ccnc(N(C)C)n3)c12 | binding | 1 µM | 80
Cc1cc(NC(=O)c2cccc(S(F)(F)(F)(F)F)c2)cc(-n2ccn3nc(-c4cccnc4)cc23)c1 | cell-free assay, competition with immobilised ligand | 1 µM | 88.8
Cc1cnc(Nc2ccc(C(=O)N3CCC(N4CCCC4)CC3)cc2)nc1-c1cc2ccccc2s1 | binding, competition with immobilised ligand | 1 µM | 3.1
CC1CCCN1c1nccc(-c2cnn3ncccc23)n1 (stereo not shown) | binding | 1 µM | 100
CS(=O)(=O)c1cc(C2(NC(=O)c3cncc4c3cnn4-c3ccc(F)cc3)CC2)ccn1 | cell-free assay, competition with immobilised ligand | 1 µM | 85
O=C(c1ccc(Nc2nccc(-c3cc4ccccc4s3)n2)cc1)N1CCC(N2CCCC2)CC1 | binding, competition with immobilised ligand | 1 µM | 19
CCC(=O)N[C@H]1CC[C@@H](C(=O)N(C)c2ccc(-c3nc4ccccc4o3)cc2)C1 | cell-free assay, competition with immobilised ligand | 1 µM | 74
N[C@H]1CCN(c2nccc(-c3cnn4ncccc34)n2)C1 | binding | 1 µM | 91
O=C(Nc1c[nH]nc1C(=O)NC1CCNCC1)c1cc(F)cc(F)c1 | binding, competition with immobilised ligand | 1 µM | 41
CCCCN(CCCC)C(=O)CN1C[C@@H](c2cc(OC)c3c(c2)OCO3)[C@H](C(=O)O)[C@H]1CC(C)(C)CCC | cell-free assay, competition with immobilised ligand | 1 µM | 100
Nc1ncc2c(n1)-c1c([nH]c3ccc(C#CC4CC4)cc13)CCCC2 | binding, competition with immobilised ligand | 1 µM | 78
O=C(c1ccc(Nc2ncc(Cl)c(-c3ccc(Cl)s3)n2)cc1)N1CCC(N2CCCC2)CC1 | binding, competition with immobilised ligand | 1 µM | 3.5
Cc1cnn2ncc(-c3ccnc(N(C)C)n3)c2c1 | binding | 1 µM | 68
COc1cnc(Nc2cccc(S(N)(=O)=O)c2)nc1N1CCN(c2ccccc2)C(=O)C1 | binding, competition with immobilised ligand | 1 µM | 82
CCS(=O)(=O)c1cc2cc(C[C@@](O)(CC(C)(C)c3ccc(F)cc3C(N)=O)C(F)(F)F)[nH]c2cn1 | cell-free assay, competition with immobilised ligand | 1 µM | 65
C[C@@H]1CCN(c2nccc(-c3cnn4ncccc34)n2)C1 | binding | 1 µM | 68
C[C@@H](c1ccc(-n2cnc3c(N)ncnc32)cc1)N1CCc2nn(C)c(Cc3ccccc3)c2C1=O | binding, competition with immobilised ligand | 0.1 µM | 64
Cn1nc(C(F)(F)F)cc1-c1cnc(N2CCc3cc(S(=O)(=O)Nc4c(F)cc(Cl)cc4F)cc(N4CCCC4=O)c32)nc1 | cell-free assay, competition with immobilised ligand | 1 µM | 85
CN(C)c1ncc(F)c(-c2cnn3ncccc23)n1 | binding | 1 µM | 65
C=CC(=O)N1CCC(C(=O)NCC(=O)N2CCN(c3nc(-c4cnc(N)nc4C(F)F)nc(N4CCOCC4)n3)CC2)CC1 | binding, competition with immobilised ligand | 1 µM | 100
CN(C)c1nccc(-c2cnc3ncccn23)n1 | binding | 1 µM | 46
COc1ncc2cc3ccccc3nc2c1C#N | cell-free assay, competition with immobilised ligand | 5 µM | 100
